Assay results published in publication PMC6318120 (Cellular and molecular life sciences : CMLS, 2017).

Tests used:
Cx43-hemichannels = settings: cited from earlier work; for effect on Cx43-hemichannel inhibition by high [Ca2+]i: 1 μM [Ca2+]i
[1] = test system: Cx43-hemichannels in primary bovine corneal endothelial cells (BCECs); settings: cited from earlier work
Cx43 gap junctions = settings: cited from earlier work
[2] = test system: Cx43-hemichannels in HeLa cells overexpressing Cx43; assay: Whole-cell patch clamp recording of unitary Cx43-hemichannel currents; format: cell-based, human; settings: peptide 100 μM via patch pipette
[3] = test system: native HeLa cells, which lack endogenous Cx43 expression; assay: Whole-cell patch clamp recording in native HeLa cells; format: cell-based, human; settings: peptide 100 μM; voltage steps -30 to +60 mV; Supplementary Fig. 1
Method in brief: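 Whole-cell patch clamp was done on untransfected HeLa cells. The CsCl/EGTA/TEA pipette solution (pH 7.2) was set to 1 µM free Ca2+ and delivered test peptide (100 µM). Steps ran from −30 to +60 mV for 30 s, acquired at 4 kHz and filtered at 1 kHz.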

Cx43^M242 hemichannels = assay: ATP release from HeLa cells transiently expressing CT-truncated Cx43^M242; format: cell-based, human; settings: peptide 100 μM; Fig. 6b
Method in brief: (§1)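 HeLa cells were transiently transfected with the truncated Cx43 construct; empty-vector-transfected cells gave background release. Cells were triggered with 2 µM A23187 while exposed to vehicle or TAT-linked test peptides (100 µM). Extracellular ATP was measured by luciferin–luciferase and normalised to baseline from separate cultures in standard HBSS-HEPES. At least four independent measurements.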

[4] = test system: Cx43^ΔGap19M242-based hemichannels; assay: ATP release from HeLa cells transiently expressing Cx43^ΔGap19M242; format: cell-based, human; settings: peptide 100 μM; 2 μM A23187; n = 4; Fig. 7a
Method in brief: as §1

Cc1ccc2c(c1)C(=O)C1(O)CCN(c3ccccc3)C1=N2 (single isomer, unassigned; (-)) [(−)-blebbistatin]
effect on Cx43-hemichannel inhibition by high [Ca2+]i (Cx43-hemichannels): prevented the Cx43-hemichannel inhibition by high [Ca^2+]i | effect on thrombin-induced inhibition of Cx43-hemichannels in BCECs ([1]; thrombin-treated BCECs): could be alleviated

Gap19: nine amino acid sequence of L2, selective Cx43-hemichannel inhibitor (KQIEIKKFK; UniProt P17302 128-136, looked up, fragment)
effect on opening of Cx43-hemichannels (Cx43-hemichannels): inhibit the opening of Cx43-hemichannels | effect on Cx43 gap junctions (Cx43 gap junctions): not affecting Cx43 gap junctions

SPTAPLSPMSPPG [SH3]
membrane charge transfer (Qm) summary at 1 μM [Ca2+]i ([2]; current traces integrated over time, Fig. 4j): remove hemichannel inhibition | effect on hemichannel opening activity at 50 nM [Ca2+]i ([2]; voltage steps -30 to +60 mV, 30 s, Fig. 4b, c): did not affect | effect on inhibition of Cx43-hemichannel currents by 1 μM [Ca2+]i ([2]; voltage steps -30 to +60 mV, 30 s, Fig. 4g-i): completely prevented the inhibition | unitary current activity in native HeLa cells at 1 μM [Ca2+]i [3]: did not elicit any changes

YGRKKRRORRRDGANVDMHLKQTFTKKFKYGTFFHGK [TAT-L2]
effect on opening of Cx43-hemichannels (Cx43-hemichannels): inhibited the opening of Cx43-hemichannels | effect of TAT-L2 pre-treatment on the active area in BCECs ([1]; pre-treatment of BCECs): severely reduced | effect on Cx43 gap junctions (Cx43 gap junctions): but not Cx43 gap junctions

YGRKKRRQRRRSRPRPDDLFI [TAT-CT9]
effect on Cx43-hemichannel inhibition by high [Ca2+]i (Cx43-hemichannels): prevented the Cx43-hemichannel inhibition by high [Ca^2+]i | restoration of the activity of Cx43^M239-based hemichannels (Cx43-hemichannels; cell-permeant synthetic peptide): can be restored | restoration of the thrombin-reduced active area in BCECs ([1]; thrombin-treated BCECs): could restore the thrombin-reduced active area | restoration of ATP release of Cx43^M242 hemichannels in response to 2 μM A23187 (Cx43^M242 hemichannels): can restore the activity

YGRKKRRQRRRSSPTAPLSPMSPPG [TAT-SH3]
restoration of ATP release through Cx43^ΔGap19M242-based hemichannels [4]: could not be restored | restoration of ATP release of Cx43^M242 hemichannels in response to 2 μM A23187 (Cx43^M242 hemichannels): restored the ATP release properties

thrombin
effect of thrombin pre-treatment on the active area in BCECs ([1]; pre-treatment of BCECs): strongly reduced
